Drawing on ChEMBL document CHEMBL4411287, “Discovery and optimization of a series of 3-substituted indazole derivatives as multi-target kinase inhibitors for the treatment of lung squamous cell carcinoma” (Eur J Med Chem, 2019), this text covers AUC(0-t) and inhibition for one compound.

Calls of active or inactive are those of the source. No cut-off for these calls is given here.

Data set [1] can be described thus: AUC (0 to t) in ICR(CD-1) mouse at 10 mg/kg, po administered via gavage by triple quadrupole mass spectrometric analysis. It counts as ADME, organism-based. The settings on record: in vivo. A digest of the protocol: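 Oral gavage at 1 mg/mL in 1% Tween80/water to male ICR mice (18-22 g, n=3). Plasma sampled at 0.25, 0.5, 1, 2, 4, 8 and 24 h, protein precipitated with methanol:acetonitrile (1:1) containing internal standard, and quantified by UPLC-triple quadrupole MS. AUC and MRT were taken from per-animal time-concentration curves. Cmax is the maximum plasma level and Tmax the time to reach it.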

Data set [2] has as its target Mitogen-activated protein kinase 3 (Homo sapiens) (UniProt P27361). In words: Inhibition of ERK1 (unknown origin) at 100 nM relative to control.
Data set [3] relates to T1, Discoidin domain-containing receptor 2 (Homo sapiens), Q16832 [I638F].
T1 sequence (whole entry): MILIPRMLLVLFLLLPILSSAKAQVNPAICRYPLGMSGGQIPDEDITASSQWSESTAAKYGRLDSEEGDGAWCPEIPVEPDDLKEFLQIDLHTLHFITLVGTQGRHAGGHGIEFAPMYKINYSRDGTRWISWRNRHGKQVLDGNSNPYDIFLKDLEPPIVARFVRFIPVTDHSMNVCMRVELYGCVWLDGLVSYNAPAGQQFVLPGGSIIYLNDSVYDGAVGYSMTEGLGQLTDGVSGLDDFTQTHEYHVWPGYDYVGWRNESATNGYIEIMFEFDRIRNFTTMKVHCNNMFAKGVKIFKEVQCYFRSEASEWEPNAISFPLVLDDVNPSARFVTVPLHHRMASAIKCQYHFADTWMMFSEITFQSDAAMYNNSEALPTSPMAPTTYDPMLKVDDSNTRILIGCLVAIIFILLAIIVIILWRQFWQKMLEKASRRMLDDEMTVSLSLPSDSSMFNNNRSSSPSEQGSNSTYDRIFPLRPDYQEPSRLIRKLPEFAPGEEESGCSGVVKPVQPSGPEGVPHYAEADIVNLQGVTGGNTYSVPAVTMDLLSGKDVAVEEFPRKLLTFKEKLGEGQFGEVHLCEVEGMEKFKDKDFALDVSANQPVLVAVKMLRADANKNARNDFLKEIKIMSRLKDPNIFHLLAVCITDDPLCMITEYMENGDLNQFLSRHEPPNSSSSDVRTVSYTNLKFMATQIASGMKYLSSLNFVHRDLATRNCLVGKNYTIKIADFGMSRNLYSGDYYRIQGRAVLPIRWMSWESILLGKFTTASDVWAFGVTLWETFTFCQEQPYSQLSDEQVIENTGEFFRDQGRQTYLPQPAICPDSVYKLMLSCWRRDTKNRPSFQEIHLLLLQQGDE
Nature of the data set: Inhibition of DDR2 I638F mutant in human NCI-H2286 cells assessed as decrease in ERK phosphorylation at […] after 2 hrs by Western blot analysis. Type of data set: cell-based. A digest of the protocol:
(§1)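 NCI-H2286 cells exposed to compound for 2 h at 37 °C and lysed in SDS sample buffer. Lysates run on 10% SDS-PAGE and blotted to nitrocellulose. Membranes probed for phospho- and total DDR2, ERK and Akt, with GAPDH as loading control, and detected by HRP secondary antibody and enhanced chemiluminescence.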

Data set [4] shares this test system. In words: Inhibition of DDR2 I638F mutant phosphorylation in human NCI-H2286 cells after 2 hrs by Western blot analysis. Type of data set: cell-based. A digest of the protocol:
as §1

Data set [5] addresses Receptor tyrosine-protein kinase erbB-4 (Homo sapiens) (UniProt Q15303). Nature of the data set: Inhibition of ErbB4 (unknown origin) at 100 nM relative to control. A digest of the protocol:
(§2)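 Purified recombinant kinase domains run in ELISA on precoated poly(Glu,Tyr) 4:1 (20 µg/mL) with 10 µM ATP in 50 mM HEPES pH 7.4, 50 mM MgCl2, 0.5 mM MnCl2, 0.2 mM Na3VO4, 1 mM DTT; 1% DMSO control; 60 min at 37 °C. Phosphotyrosine read by PY99 antibody, HRP anti-mouse IgG, OPD/H2O2 at 490 nm; inhibition = [1−A490/A490control]×100%; two separate experiments.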

The target in data set [6] is Proto-oncogene tyrosine-protein kinase Src (Homo sapiens) (UniProt P12931). Nature of the data set: Inhibition of c-Src (unknown origin) at 1000 nM relative to control. The essentials:
(§3)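 ELISA with purified recombinant kinase on plates precoated with poly(Glu,Tyr) 4:1 at 20 µg/mL. ATP 10 µM in HEPES pH 7.4 buffer with MgCl2, MnCl2, Na3VO4 and DTT. Run 60 min at 37 °C. Detected with anti-phosphotyrosine PY99, HRP secondary antibody and o-phenylenediamine, read at 490 nm. Inhibition % = [1 − A490/A490 control]×100. 1% DMSO as negative control.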

For data set [7], the target named is Fibroblast growth factor receptor 3 (Homo sapiens) (UniProt P22607). Nature of the data set: Inhibition of FGFR3 (unknown origin) at 100 nM relative to control. A digest of the protocol: as §2
Fibroblast growth factor receptor 3 (Homo sapiens), sequence (P22607 23-806 limits assumed): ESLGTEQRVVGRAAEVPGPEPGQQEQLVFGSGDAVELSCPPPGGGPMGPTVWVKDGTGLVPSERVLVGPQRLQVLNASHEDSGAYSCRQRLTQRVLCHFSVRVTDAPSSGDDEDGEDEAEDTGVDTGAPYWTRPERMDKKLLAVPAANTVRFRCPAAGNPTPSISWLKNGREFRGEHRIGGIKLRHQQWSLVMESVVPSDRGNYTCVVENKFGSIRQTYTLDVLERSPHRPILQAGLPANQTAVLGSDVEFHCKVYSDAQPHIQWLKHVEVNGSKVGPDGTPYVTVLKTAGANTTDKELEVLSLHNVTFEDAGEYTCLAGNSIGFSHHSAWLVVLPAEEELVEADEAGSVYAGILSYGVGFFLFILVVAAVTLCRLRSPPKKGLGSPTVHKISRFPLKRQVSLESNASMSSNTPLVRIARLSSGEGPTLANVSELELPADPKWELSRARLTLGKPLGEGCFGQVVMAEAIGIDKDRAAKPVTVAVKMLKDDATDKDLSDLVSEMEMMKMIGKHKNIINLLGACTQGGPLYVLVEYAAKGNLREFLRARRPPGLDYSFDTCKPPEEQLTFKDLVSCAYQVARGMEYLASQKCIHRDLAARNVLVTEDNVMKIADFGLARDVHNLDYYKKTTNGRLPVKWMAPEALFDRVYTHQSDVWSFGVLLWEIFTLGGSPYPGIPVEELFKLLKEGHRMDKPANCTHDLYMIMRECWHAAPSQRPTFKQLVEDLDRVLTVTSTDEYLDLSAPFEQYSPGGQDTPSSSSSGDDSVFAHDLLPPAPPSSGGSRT
Data set [8] deals with Cyclin-dependent kinase 6 (Homo sapiens) (UniProt Q00534). Nature of the data set: Inhibition of CDK6 (unknown origin) at 10 nM relative to control.
Cyclin-dependent kinase 6 (Homo sapiens), sequence (Q00534 whole entry): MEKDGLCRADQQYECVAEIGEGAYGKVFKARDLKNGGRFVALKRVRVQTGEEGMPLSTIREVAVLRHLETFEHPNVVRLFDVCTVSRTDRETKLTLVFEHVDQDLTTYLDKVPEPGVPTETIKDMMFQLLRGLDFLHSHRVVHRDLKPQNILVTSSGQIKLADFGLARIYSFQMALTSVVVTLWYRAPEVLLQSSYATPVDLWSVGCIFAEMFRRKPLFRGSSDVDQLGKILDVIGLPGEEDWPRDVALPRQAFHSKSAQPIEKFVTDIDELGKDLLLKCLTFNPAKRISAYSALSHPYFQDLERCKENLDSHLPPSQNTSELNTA
Data set [9] has as its target Tyrosine-protein kinase BTK (Homo sapiens) (UniProt Q06187). In words: Inhibition of BTK (unknown origin) at 1000 nM relative to control.
Data set [10] deals with Platelet-derived growth factor receptor alpha (Homo sapiens) (UniProt P16234). Nature of the data set: Inhibition of PDGFR-alpha (unknown origin) at 10 nM relative to control. A digest of the protocol: as §2
Platelet-derived growth factor receptor alpha (Homo sapiens), sequence (P16234 whole entry): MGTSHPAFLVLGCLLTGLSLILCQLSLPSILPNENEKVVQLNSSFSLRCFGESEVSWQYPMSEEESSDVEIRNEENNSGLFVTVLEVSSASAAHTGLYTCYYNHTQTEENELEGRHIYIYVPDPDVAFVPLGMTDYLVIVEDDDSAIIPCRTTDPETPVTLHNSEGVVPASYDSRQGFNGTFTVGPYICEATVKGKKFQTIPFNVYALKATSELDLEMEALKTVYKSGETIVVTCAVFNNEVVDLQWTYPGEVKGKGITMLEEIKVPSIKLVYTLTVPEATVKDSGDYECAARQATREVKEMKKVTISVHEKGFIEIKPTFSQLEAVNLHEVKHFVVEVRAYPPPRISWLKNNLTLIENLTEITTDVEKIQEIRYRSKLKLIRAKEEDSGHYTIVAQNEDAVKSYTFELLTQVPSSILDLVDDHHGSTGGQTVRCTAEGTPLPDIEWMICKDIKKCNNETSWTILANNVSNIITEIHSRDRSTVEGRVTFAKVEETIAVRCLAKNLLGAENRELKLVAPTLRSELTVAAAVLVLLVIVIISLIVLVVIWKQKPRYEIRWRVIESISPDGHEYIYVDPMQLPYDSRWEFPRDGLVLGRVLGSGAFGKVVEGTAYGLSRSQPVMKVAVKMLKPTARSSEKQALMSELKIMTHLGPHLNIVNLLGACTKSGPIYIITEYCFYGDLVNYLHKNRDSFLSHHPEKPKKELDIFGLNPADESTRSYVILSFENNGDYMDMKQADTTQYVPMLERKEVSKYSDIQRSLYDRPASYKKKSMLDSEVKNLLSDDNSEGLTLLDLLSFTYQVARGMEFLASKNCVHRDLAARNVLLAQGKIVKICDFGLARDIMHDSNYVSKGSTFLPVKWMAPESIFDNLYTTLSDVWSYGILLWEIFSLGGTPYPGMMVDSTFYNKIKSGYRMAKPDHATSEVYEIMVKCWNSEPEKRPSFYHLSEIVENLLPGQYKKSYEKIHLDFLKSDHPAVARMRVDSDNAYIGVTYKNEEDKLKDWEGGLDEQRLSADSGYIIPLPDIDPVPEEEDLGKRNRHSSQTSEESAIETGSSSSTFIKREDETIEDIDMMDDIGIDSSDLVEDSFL
The target of data set [11] is Tyrosine-protein kinase JAK1 (Homo sapiens) (UniProt P23458). In words: Inhibition of JAK1 (unknown origin) at 10 nM relative to control. A digest of the protocol:
as §2

The target in data set [12] is Mitogen-activated protein kinase 1 (Homo sapiens) (UniProt P28482). In words: Inhibition of ERK2 (unknown origin) at 100 nM relative to control.
Mitogen-activated protein kinase 1 (Homo sapiens), sequence (P28482 whole entry): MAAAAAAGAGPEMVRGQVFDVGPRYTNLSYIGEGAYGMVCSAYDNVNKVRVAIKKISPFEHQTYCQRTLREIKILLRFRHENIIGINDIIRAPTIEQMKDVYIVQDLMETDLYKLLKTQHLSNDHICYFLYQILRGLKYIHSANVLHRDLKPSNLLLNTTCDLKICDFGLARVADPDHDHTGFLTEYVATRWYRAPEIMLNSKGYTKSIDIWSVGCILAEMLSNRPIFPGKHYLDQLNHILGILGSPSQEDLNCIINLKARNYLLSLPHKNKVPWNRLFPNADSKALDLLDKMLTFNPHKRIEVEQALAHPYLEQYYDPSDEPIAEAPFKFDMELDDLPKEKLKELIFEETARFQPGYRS
The target in data set [13] is Tyrosine-protein kinase receptor UFO (Homo sapiens) (UniProt P30530). In words: Inhibition of AXL (unknown origin) at 10 nM relative to control.
Tyrosine-protein kinase receptor UFO (Homo sapiens), sequence (P30530 whole entry): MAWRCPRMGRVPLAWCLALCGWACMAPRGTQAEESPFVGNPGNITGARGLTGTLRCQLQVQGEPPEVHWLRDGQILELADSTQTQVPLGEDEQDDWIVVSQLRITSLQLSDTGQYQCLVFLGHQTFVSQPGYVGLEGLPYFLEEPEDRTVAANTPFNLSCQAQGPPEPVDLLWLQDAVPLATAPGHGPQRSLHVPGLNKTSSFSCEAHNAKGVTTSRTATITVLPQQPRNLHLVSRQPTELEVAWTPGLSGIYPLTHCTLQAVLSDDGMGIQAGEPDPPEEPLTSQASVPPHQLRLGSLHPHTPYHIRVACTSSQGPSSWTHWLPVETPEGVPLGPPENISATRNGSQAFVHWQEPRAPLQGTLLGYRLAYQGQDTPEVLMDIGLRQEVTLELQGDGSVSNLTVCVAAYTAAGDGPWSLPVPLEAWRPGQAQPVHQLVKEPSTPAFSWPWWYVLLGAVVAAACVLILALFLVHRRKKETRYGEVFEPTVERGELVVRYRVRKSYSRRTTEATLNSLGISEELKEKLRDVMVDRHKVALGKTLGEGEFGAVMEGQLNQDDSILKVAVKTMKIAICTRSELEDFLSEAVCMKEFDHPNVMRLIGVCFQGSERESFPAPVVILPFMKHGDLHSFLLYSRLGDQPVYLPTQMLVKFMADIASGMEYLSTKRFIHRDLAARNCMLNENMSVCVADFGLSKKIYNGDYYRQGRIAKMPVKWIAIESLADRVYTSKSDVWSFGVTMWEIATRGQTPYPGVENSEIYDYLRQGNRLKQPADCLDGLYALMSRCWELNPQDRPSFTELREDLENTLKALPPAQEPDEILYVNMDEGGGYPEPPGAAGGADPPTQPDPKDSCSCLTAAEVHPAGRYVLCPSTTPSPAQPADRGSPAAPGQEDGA
Data set [14] concerns the target Proto-oncogene tyrosine-protein kinase Src (Homo sapiens) (UniProt P12931). Nature of the data set: Inhibition of c-Src (unknown origin) at 100 nM relative to control. The essentials:
as §3

In data set [15] the target is Fibroblast growth factor receptor 2 (Homo sapiens) (UniProt P21802). Nature of the data set: Inhibition of FGFR2 (unknown origin) at 1000 nM relative to control. A digest of the protocol: as §2

Proto-oncogene tyrosine-protein kinase Src (Homo sapiens), sequence (P12931 2-536 limits assumed): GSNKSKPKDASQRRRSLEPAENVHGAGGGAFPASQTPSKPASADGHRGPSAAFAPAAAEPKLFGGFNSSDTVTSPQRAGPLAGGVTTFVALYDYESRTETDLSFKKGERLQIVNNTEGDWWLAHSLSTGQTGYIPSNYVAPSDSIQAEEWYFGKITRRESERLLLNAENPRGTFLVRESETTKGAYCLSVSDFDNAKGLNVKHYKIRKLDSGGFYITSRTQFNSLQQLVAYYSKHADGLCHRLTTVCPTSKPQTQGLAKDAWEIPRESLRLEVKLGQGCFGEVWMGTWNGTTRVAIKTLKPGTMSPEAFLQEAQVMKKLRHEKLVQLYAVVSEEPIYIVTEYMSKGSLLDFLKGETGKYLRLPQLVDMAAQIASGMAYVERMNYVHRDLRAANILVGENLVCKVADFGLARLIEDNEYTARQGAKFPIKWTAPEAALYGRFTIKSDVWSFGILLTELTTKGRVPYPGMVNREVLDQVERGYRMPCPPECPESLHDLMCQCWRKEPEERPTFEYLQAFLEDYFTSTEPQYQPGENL
Tyrosine-protein kinase BTK (Homo sapiens), sequence (Q06187 whole entry): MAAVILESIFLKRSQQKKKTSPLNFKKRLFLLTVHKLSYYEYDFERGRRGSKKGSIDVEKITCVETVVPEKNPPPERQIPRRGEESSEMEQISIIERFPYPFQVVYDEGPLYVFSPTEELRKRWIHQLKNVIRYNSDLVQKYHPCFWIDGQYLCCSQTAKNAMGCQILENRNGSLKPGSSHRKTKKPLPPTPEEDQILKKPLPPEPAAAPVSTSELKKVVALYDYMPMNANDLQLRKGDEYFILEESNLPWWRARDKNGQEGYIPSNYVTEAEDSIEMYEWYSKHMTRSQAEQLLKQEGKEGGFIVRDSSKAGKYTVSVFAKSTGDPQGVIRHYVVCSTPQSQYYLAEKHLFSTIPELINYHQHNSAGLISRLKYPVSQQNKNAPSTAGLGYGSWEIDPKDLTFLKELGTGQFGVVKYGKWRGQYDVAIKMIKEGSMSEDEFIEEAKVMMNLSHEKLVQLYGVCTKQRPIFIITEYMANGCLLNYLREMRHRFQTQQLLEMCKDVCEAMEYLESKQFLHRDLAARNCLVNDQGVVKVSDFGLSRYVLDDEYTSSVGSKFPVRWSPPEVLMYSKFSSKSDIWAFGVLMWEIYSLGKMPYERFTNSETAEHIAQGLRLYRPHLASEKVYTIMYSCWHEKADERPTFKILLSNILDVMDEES
Mitogen-activated protein kinase 3 (Homo sapiens), sequence (P27361 whole entry, the tested form may be a part): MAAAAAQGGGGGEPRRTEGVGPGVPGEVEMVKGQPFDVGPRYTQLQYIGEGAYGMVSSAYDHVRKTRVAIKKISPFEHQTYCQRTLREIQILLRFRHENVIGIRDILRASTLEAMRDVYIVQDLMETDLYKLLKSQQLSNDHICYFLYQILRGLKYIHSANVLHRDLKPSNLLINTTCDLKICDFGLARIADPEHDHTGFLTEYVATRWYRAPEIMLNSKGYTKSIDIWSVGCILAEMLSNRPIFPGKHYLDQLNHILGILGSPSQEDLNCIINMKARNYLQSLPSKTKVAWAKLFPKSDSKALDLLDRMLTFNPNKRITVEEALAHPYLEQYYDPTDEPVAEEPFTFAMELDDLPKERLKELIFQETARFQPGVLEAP

In data set [1], `Cc1ccc(C(=O)Nc2cccc(C(F)(F)F)c2)cc1-c1ccc2c(-c3cnn(C4CC4)c3)n[nH]c2c1` had an area under the curve AUC(0-t) of 7640 ng·h/mL. In addition, the inhibition in [2] is 0.6%; in [4] it was “Dose-dependent effect”; in data set [5], 0%; in data set [6], 96.8%; in [7] it was 82%; in data set [8] it was 0.5%. The inhibition in data set [9] was determined as 80.9%; in [10], 59.7%; in data set [11], 0.2%; in data set [12] it was 2.5%; in [13], 42%; in data set [14], 87.6%. For the same compound, the inhibition in data set [15] worked out at 100%. Besides, in data set [3], the inhibition result was “Active”.
